# Assay results gathered from unrelated publications.
# Compare with care: the assays were run in different laboratories.
# ST14: Suppressor of tumorigenicity 14 protein (ST14, Homo sapiens, UniProt Q9Y5Y6)
# CDK2 with cyclin A2: Cyclin-dependent kinase 2, with cyclin A2 (CDK2, Homo sapiens, UniProt P24941)
# Oprd1: Delta-type opioid receptor (Oprd1, Rattus norvegicus, UniProt P33533)
Compound,target,assay,setting,measurement,value
N=C(N)NCCC[C@H](NC(=O)[C@H](Cc1ccc(C(=O)c2ccccc2)cc1)NC(=O)[C@H](Cc1cscn1)NC(=O)CCc1ccccc1)C(=O)c1nc2ccccc2s1,ST14,"enzyme activity, inhibitor",0.1 µM,remaining activity,89%
CC(=O)c1c(C)c2cnc(Nc3ccc(N4CCNCC4)cn3)nc2n(C2CCCC2)c1=O,"Cyclin-dependent kinase 2 (CDK2, Homo sapiens, UniProt P24941)","enzyme activity, inhibitor, ADP detection",1 µM,activity vs control,79%
N=C(N)NCCC[C@H](NC(=O)[C@@H](NC(=O)[C@H](Cc1cscn1)NC(=O)CCc1ccccc1)C1CC1)C(=O)c1nc2ccccc2s1,ST14,"enzyme activity, inhibitor",0.1 µM,remaining activity,90%
O=C(COP(=O)(O)O)[C@@H](O)[C@H](O)[C@H](O)COP(=O)(O)O,"Glyceraldehyde-3-phosphate dehydrogenase (GAPDH, Homo sapiens, UniProt P04406)",thermal stability,"5 mM, lysate",ΔTm,5.9 °C
C=CC(=O)N1CCC(COCC(=O)N2CCN(c3nc(-c4cnc(N)nc4C(F)F)nc(N4CCOC[C@@H]4C)n3)CC2)CC1,"Mitogen-activated protein kinase 6 (MAPK6, Homo sapiens, UniProt Q16659)","binding, competition with immobilised ligand",1 µM,remaining binding,100%
CC(=O)Nc1c(N)nc(SCC(=O)NN)[nH]c1=O,CDK2 with cyclin A2,"enzyme activity, inhibitor",20 nM,inhibition,30.9%
CNc1ncc2c(/C=C/C(=O)N3CCC(OC)CC3)nn(Cc3cccc(C(F)(F)F)c3)c2n1,"Mitogen-activated protein kinase kinase kinase 14 (MAP3K14, Homo sapiens, UniProt Q99558)","enzyme activity, inhibitor, radiometric",1 µM,remaining activity,105%
CC(C)(NC(=O)[C@H](Cc1cscn1)NC(=O)CCc1ccccc1)C(=O)N[C@@H](CCCNC(=N)N)C(=O)c1nc2ccccc2s1,ST14,"enzyme activity, inhibitor",0.1 µM,remaining activity,4%
C[C@H]1C(=O)/C(=C/c2ccccc2)[C@H]2C[C@@H]1N(Cc1ccccc1)C[C@@]2(C)O,Oprd1,"ligand displacement, radioligand",1 µM,inhibition,16%
CNC(=O)c1cc(Oc2ccc(NC(=O)Nc3ccc(Cl)c(C(F)(F)F)c3)cc2)ccn1,CDK2 with cyclin A2,"enzyme activity, inhibitor",1 nM,inhibition,19.6%
COc1cc(-c2cncc3c2CN(C)Cc2cc(N4CCNCC4)ccc2-3)cc(OC)c1OC,"Cyclin-dependent kinase 2, with cyclin E (CDK2, Homo sapiens, UniProt P24941)","enzyme activity, inhibitor",1 µM,remaining activity,107%
CC(=O)Nc1c(N)nc(SCC(=O)N/N=C/c2ccc([N+](=O)[O-])cc2)[nH]c1=O,CDK2 with cyclin A2,"enzyme activity, inhibitor",20 nM,inhibition,21.3%
CC(C)C[C@@H](C(=O)N[C@@H](CCCNC(=N)N)C(=O)c1nc2ccccc2s1)N(C)C(=O)[C@H](Cc1cscn1)NC(=O)CCc1ccccc1,ST14,"enzyme activity, inhibitor",0.1 µM,remaining activity,50%
Cc1cc(NC(=O)c2cccc(NC(=O)/C=C/CN(C)C)c2)ccc1Nc1nccc(-c2cccnc2)n1,"Mitogen-activated protein kinase 10 (MAPK10, Homo sapiens, UniProt P53779)","binding, competition with immobilised ligand",1 µM,remaining binding,0%
CC1([C@H](NC(=O)[C@H](Cc2cscn2)NC(=O)CCc2ccccc2)C(=O)N[C@@H](CCCNC(=N)N)C(=O)c2nc3ccccc3s2)CC1,ST14,"enzyme activity, inhibitor",0.1 µM,remaining activity,69%
COc1ccc2[nH]c3c(c2c1)[C@H]1C[C@@H]([C@H]3C)N(Cc2ccccc2)C[C@]1(C)O,Oprd1,"ligand displacement, radioligand",1 µM,inhibition,13%
CCCC[C@H](NC(=O)[C@H](Cc1cscn1)NC(=O)CCc1ccccc1)C(=O)N[C@@H](CCCNC(=N)N)C(=O)c1nc2ccccc2s1,ST14,"enzyme activity, inhibitor",0.1 µM,remaining activity,37%
Cc1cc([C@@H](C)Nc2ccccc2C(=O)O)c2nc(N3CCC(F)(F)CC3)c(C#N)c(=O)n2c1,"Tyrosine-protein kinase ZAP-70 (ZAP70, Homo sapiens, UniProt P43403)","binding, competition with immobilised ligand",1 µM,remaining binding,100%
